These results are taken from ChEMBL document CHEMBL1240472, “Hypervalent iodine(III) mediated synthesis of novel unsymmetrical 2,5-disubstituted 1,3,4-oxadiazoles as antibacterial and antifungal agents” (2010).

Experiment [1] has as its system Escherichia coli. The experiment is described as follows: Antimicrobial activity against Escherichia coli MTCC 1652 by microdilution assay. In kind it is functional. The following applies: in the assay text read “macrodilution” for “microdilution”. In short, it runs like this:
(§1)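 MIC determined in µg/ml by the macrodilution method, only for compounds active in the primary diffusion screen. Results are means of three replicates.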
For orientation: In broth dilution the organism is exposed to a series of concentrations in liquid medium.

In experiment [2] the test system is Bacillus subtilis. The experiment is described as follows: Antimicrobial activity against Bacillus subtilis MTCC 121 […]. In kind it is functional.
Experiment [3] concerns Staphylococcus aureus. The experiment is described as follows: Antimicrobial activity against Staphylococcus aureus MTCC 96 […]. In kind it is functional.
Experiment [4] relates to Pseudomonas aeruginosa. The experiment is described as follows: Antimicrobial activity against Pseudomonas aeruginosa MTCC 741 after 24 hrs by […]. In kind it is functional. In short, it runs like this:
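Agar well diffusion assay (8 mm wells). Inhibition zone diameter read in mm, with the well diameter included in the value. Results are means of three replicates.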
Background: Agar diffusion results depend on both activity and mobility in agar.

Experiment [5] has as its system Aspergillus niger. The experiment is described as follows: Antimicrobial activity against Aspergillus niger assessed as inhibition of mycelial growth by poisoned food method. In kind it is functional.
The subject of experiment [6] is Staphylococcus aureus. The experiment is described as follows: Antimicrobial activity against Staphylococcus aureus MTCC 96 after by agar well diffusion method.
In experiment [7] the test system is Aspergillus flavus. The experiment is described as follows: Antimicrobial activity against Aspergillus flavus assessed as inhibition of mycelial growth by poisoned food method. In kind it is functional.
For experiment [8], the system named is Bacillus subtilis. The experiment is described as follows: Antimicrobial activity against Bacillus subtilis MTCC 121 by agar well diffusion method.
The test system of experiment [9] is Escherichia coli. The experiment is described as follows: Antimicrobial activity against Escherichia coli MTCC 1652 by […]. In kind it is functional.
For experiment [10], the system named is Pseudomonas aeruginosa. The experiment is described as follows: Antimicrobial activity against Pseudomonas aeruginosa MTCC 741 by microdilution assay. In kind it is functional. The settings on record: in the assay text read “macrodilution” for “microdilution”. Put shortly:
as §1

Values after ≈ are worked out from the molar mass of the structure shown. A value given as a limit tells only on which side of the number the result lay.

As a reminder, the MIC is the lowest concentration that inhibits growth of the organism. High values mean a less susceptible organism, low ones a more susceptible organism. With `c1ccc(-c2nnc(-c3cn(-c4ccccc4)nc3-c3ccccc3)o2)cc1`, the MIC in experiment [1] is > 128 µg/mL; in experiment [2], 128 µg/mL (≈ 351 µM); in experiment [3], 64 µg/mL (≈ 176 µM); in [10] it was > 128 µg/mL. Moreover, the “inhibition zone (IZ)” value is reported as 13.6 mm in experiment [4], 20.3 mm in experiment [6], 18.6 mm in experiment [8] and 14.3 mm in [9]. In addition, the “inhibition (INH)” value is listed as 44.4% in experiment [5] and 61.1% in [7].
On to `Brc1ccc(-c2nn(-c3ccccc3)cc2-c2nnc(-c3ccccc3)o2)cc1`, for which the MIC in [1] was 128 µg/mL (≈ 289 µM); in [2], 128 µg/mL (≈ 289 µM); in experiment [3] it was 64 µg/mL (≈ 144 µM); in [10], > 128 µg/mL. Further, the “inhibition zone (IZ)” value is reported as 14.6 mm in experiment [4], 20 mm in experiment [6], 18.3 mm in experiment [8] and 16.6 mm in experiment [9]. Further, the “inhibition (INH)” value in experiment [5] is 61.1%; in [7] it was 55.5%.
Consider `O=[N+]([O-])c1ccc(-c2nn(-c3ccc([N+](=O)[O-])cc3)cc2-c2nnc(-c3ccccc3)o2)cc1`, for which the MIC in [1] was 128 µg/mL (≈ 282 µM); in experiment [2] it was 8 µg/mL (≈ 17.6 µM); in [3], 16 µg/mL (≈ 35.2 µM); in [10], > 128 µg/mL. Moreover, the “inhibition zone (IZ)” value in [4] stood at 14.6 mm; in [6], 22.6 mm; in experiment [8], 23.6 mm; in experiment [9] it was 18.3 mm. The “inhibition (INH)” value in [5] came to 55.5%; in [7], 44.4%.
As to `Clc1ccc(-c2nn(-c3ccccc3)cc2-c2nnc(-c3ccccc3)o2)cc1`, the MIC in experiment [1] is > 128 µg/mL; in experiment [2], 64 µg/mL (≈ 160 µM); in [3], 32 µg/mL (≈ 80.2 µM); in experiment [10], > 128 µg/mL. Further, the “inhibition zone (IZ)” value in experiment [4] came to 13.6 mm; in experiment [6] it was 21.6 mm; in experiment [8], 19.6 mm; in experiment [9], 15.6 mm. Moreover, the “inhibition (INH)” value in [5] was 55.5%; in experiment [7], 44.4%.
Consider `O=[N+]([O-])c1ccc(-n2cc(-c3nnc(-c4ccccc4)o3)c(-c3ccccc3)n2)cc1`, for which the MIC in experiment [1] is 128 µg/mL (≈ 313 µM); in experiment [2], 8 µg/mL (≈ 19.5 µM); in experiment [3], 64 µg/mL (≈ 156 µM); in [10] it was > 128 µg/mL. The “inhibition zone (IZ)” value in [4] amounted to 15.3 mm; in [6] it was 20.6 mm; in [8], 24.3 mm; in experiment [9], 18.6 mm. For the same compound, the “inhibition (INH)” value in experiment [5] and in experiment [7] was 66.6% each time.
As to `O=[N+]([O-])c1ccc(-c2nn(-c3ccccc3)cc2-c2nnc(-c3ccccc3)o2)cc1`, the MIC in experiment [1] is > 128 µg/mL; in [2] it was 16 µg/mL (≈ 39.1 µM); in [3], 8 µg/mL (≈ 19.5 µM); in [10] it was > 128 µg/mL. The “inhibition zone (IZ)” value was determined as 14.3 mm in [4], 23.3 mm in [6], 21.6 mm in experiment [8] and 15.6 mm in [9]. The “inhibition (INH)” value was 50% in experiment [5] and 61.1% in [7].
For `O=[N+]([O-])c1ccc(-n2cc(-c3nnc(-c4ccccc4)o3)c(-c3ccc(F)cc3)n2)cc1`, the MIC in experiment [1] was determined as 64 µg/mL (≈ 150 µM); in [2] it was 8 µg/mL (≈ 18.7 µM); in [3], 32 µg/mL (≈ 74.9 µM); in [10], 128 µg/mL (≈ 299 µM). The “inhibition zone (IZ)” value in [4] is 16.6 mm; in [6], 21.3 mm; in experiment [8], 24.3 mm; in [9] it was 20 mm. The “inhibition (INH)” value was 44.4% in experiment [5] and 55.5% in [7].
On to `Fc1ccc(-c2nn(-c3ccccc3)cc2-c2nnc(-c3ccccc3)o2)cc1`, for which the MIC was > 128 µg/mL in [1], 32 µg/mL (≈ 83.7 µM) in experiment [2], 128 µg/mL (≈ 335 µM) in experiment [3] and > 128 µg/mL in [10]. Further, the “inhibition zone (IZ)” value in [4] was found to be 14.3 mm; in experiment [6], 18.6 mm; in [8], 20.6 mm; in experiment [9], 14.3 mm. The “inhibition (INH)” value in experiment [5] is 66.6%; in experiment [7], 50%.
For the compound `Cc1ccc(-c2nn(-c3ccccc3)cc2-c2nnc(-c3ccccc3)o2)cc1`, the MIC in experiment [1] is > 128 µg/mL; in [2] it was 16 µg/mL (≈ 42.3 µM); in experiment [3], 128 µg/mL (≈ 338 µM); in experiment [10], > 128 µg/mL. In addition, the “inhibition zone (IZ)” value turned out to be 13.6 mm in [4], 18.3 mm in experiment [6], 21.6 mm in [8] and 15.6 mm in experiment [9]. For the same compound, the figures for the “inhibition (INH)” value in [5] and in experiment [7] were 66.6% and 61.1%, respectively.
Consider `COc1ccc(-c2nn(-c3ccc([N+](=O)[O-])cc3)cc2-c2nnc(-c3ccccc3)o2)cc1`, for which the MIC in experiment [1] is 64 µg/mL (≈ 146 µM); in experiment [2] it was 8 µg/mL (≈ 18.2 µM); in [3] it was 8 µg/mL (≈ 18.2 µM); in experiment [10], 64 µg/mL (≈ 146 µM). The “inhibition zone (IZ)” value came out at 18.6 mm in experiment [4], 24.3 mm in experiment [6], 23.6 mm in [8] and 20.6 mm in experiment [9]. The “inhibition (INH)” value was determined as 55.5% in [5] and 50% in experiment [7].
For the compound `COc1ccc(-c2nn(-c3ccccc3)cc2-c2nnc(-c3ccccc3)o2)cc1`, the minimal inhibitory concentration (MIC) in experiment [1] was 128 µg/mL (≈ 325 µM); in experiment [2], 32 µg/mL (≈ 81.1 µM); in experiment [3], 16 µg/mL (≈ 40.6 µM); in experiment [10], > 128 µg/mL. The “inhibition zone (IZ)” value in [4] is given as 14 mm; in experiment [6], 22.6 mm; in experiment [8], 20.3 mm; in experiment [9], 16.3 mm. For the same compound, the “inhibition (INH)” value in experiment [5] was 44.4%; in [7], 66.6%.
Turning to `O=C(O)c1cn(C2CC2)c2cc(N3CCNCC3)c(F)cc2c1=O` [CIPROFLOXACIN], the MIC in experiment [1], in [2], in [3] and in experiment [10] was 5 µg/mL (≈ 15.1 µM) throughout. Moreover, the entries for the “inhibition zone (IZ)” value in experiment [4], in experiment [6] and in experiment [8] were 22 mm, 26 mm and 24 mm, respectively.
With `OC(Cn1cncn1)(Cn1cncn1)c1ccc(F)cc1F` [FLUCONAZOLE], the “inhibition (INH)” value in [5] was determined as 81.1%; in [7], 77.7%.
